Assay results as given in ChEMBL document CHEMBL4725242, “Discovery of GS-9688 (Selgantolimod) as a Potent and Selective Oral Toll-Like Receptor 8 Agonist for the Treatment of Chronic Hepatitis B” (J Med Chem, 2020).
Active and inactive are the calls of the source.

Tests used:
[1] = target: T1, C-type lectin domain family 7 member A (Homo sapiens) (UniProt Q9BXN2); assay: Agonist activity at human Dectin1b expressed in HEK293 cells assessed as increase in NF-kappaB activation up to 10 uM incubated for 24 hrs by quanti-blue SEAP reporter gene assay; assay type: cell-based; conditions: dose microM <=10, time 24.0 hrs
T1 sequence (whole entry): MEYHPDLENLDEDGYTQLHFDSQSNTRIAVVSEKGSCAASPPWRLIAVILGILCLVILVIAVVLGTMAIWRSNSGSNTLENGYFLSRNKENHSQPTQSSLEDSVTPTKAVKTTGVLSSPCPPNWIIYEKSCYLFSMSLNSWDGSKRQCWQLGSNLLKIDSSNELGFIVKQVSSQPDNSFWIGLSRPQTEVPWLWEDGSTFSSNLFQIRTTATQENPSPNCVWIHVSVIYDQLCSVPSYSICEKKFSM
Method in brief: (§1)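 HEK293 cells stably expressing individual human TLRs or other innate immune receptors, used as reporter gene assays. Minimum effective concentration defined as the level giving a 3-fold rise over background.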

[2] = target: Toll-like receptor 2 (Homo sapiens) (UniProt O60603); assay: Agonist activity at human TLR2 expressed in HEK293 cells assessed as increase in NF-kappaB activation up to 10 uM incubated for 24 hrs by quanti-blue SEAP reporter gene assay; assay type: cell-based; conditions: dose microM <=10, time 24.0 hrs; method in brief: as §1
Sequence of Toll-like receptor 2 (Homo sapiens) (O60603 whole entry): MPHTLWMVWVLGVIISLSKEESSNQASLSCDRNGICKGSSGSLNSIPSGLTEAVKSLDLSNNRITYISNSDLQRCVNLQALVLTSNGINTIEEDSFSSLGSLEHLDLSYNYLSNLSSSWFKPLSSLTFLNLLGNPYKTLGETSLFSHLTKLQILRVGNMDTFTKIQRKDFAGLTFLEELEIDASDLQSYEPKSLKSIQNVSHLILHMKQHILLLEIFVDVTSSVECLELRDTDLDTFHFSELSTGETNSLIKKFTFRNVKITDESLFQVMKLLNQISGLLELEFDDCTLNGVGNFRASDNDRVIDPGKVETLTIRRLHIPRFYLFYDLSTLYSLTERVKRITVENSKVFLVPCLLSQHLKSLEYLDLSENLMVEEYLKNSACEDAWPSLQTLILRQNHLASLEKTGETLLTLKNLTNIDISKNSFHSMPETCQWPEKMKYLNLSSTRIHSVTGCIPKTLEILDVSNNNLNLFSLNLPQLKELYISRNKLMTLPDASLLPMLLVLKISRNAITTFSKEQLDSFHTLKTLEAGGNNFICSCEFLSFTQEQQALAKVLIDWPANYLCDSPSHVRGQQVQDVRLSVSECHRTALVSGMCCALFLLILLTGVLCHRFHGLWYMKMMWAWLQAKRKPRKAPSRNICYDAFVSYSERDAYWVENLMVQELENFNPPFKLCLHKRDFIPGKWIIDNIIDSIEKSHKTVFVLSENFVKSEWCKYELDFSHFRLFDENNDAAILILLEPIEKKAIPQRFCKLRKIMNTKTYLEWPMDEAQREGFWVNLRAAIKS

[3] = Apparent permeability across basolateral to apical side in human Caco2 cells measured after 1 to 2 hrs by LC-MS/MS analysis; conditions: Caco-2
[4] = Clearance in Sprague-Dawley rat at 1 mg/kg, iv administered as 30 mins infusion by HPLC-MS analysis; assay type: ADME, organism-based; conditions: in vivo
Method in brief: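 30-min intravenous infusion: Sprague Dawley rats 1 mg/kg, beagle dogs 0.25 mg/kg, cynomolgus monkeys 0.1 mg/kg; n = 3 per species, reported as mean ± SD.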

Homo sapiens = species: Homo sapiens; assay: Selectivity ratio of EC50 for TLR7 in human cryopreserved PBMC assessed as induction of IFNalpha production to EC50 for TLR8 in human cryopreserved PBMC assessed as induction of IL-12p40 production
Method in brief: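 Cryopreserved healthy-donor human PBMC, recovered 2 h at 37°C/5% CO2, then 100k cells/well in RPMI/10% FBS exposed 24 h at 37°C to a 10-point half-log dilution series (0.5% final DMSO). Supernatant IFNα-2a quantified by MSD electrochemiluminescence immunoassay. Normalized to 10 µM GS-9620 positive and DMSO negative controls; EC50 from 4-parameter logistic fit. For the ratio, divided by the IL-12p40 EC50 from the same PBMC screen.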

[5] = target: T2, Toll-like receptor 8 (Homo sapiens) (UniProt Q9NR97); assay: Agonist activity at human TLR8 expressed in HEK293 cells assessed as increase in NF-kappaB activation incubated for 24 hrs by quanti-blue SEAP reporter gene assay; assay type: cell-based; conditions: filed as agonist
T2 sequence (whole entry): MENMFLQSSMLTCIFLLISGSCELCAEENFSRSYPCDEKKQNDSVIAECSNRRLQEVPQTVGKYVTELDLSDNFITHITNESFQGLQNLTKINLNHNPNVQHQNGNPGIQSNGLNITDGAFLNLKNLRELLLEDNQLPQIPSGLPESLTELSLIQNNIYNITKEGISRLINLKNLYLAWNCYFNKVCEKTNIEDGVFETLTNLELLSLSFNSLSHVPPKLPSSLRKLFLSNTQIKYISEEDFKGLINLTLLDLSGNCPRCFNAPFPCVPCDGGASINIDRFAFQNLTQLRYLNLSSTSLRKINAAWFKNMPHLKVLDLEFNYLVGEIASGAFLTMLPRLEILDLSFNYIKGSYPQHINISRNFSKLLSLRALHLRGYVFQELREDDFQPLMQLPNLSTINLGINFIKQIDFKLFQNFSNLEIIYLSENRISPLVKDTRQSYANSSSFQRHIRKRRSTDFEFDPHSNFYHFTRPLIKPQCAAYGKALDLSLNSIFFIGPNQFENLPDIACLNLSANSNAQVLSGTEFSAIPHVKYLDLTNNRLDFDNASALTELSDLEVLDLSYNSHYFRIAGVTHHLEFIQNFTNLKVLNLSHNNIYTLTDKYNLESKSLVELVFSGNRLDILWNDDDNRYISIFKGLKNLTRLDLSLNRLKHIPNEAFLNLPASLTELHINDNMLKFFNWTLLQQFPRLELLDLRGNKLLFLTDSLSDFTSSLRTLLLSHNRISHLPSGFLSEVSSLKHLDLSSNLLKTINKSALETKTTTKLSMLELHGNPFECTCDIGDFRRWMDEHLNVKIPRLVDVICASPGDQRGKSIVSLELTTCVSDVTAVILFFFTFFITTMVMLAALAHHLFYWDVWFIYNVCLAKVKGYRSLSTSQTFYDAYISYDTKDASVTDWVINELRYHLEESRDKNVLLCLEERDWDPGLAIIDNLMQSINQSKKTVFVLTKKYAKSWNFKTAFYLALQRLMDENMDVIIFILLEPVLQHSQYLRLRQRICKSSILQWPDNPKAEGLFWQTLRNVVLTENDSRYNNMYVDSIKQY
Method in brief: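 HEK293 cells stably expressing human TLR8 reporter. Value taken as the minimum effective concentration (MEC), defined as the concentration giving a 3-fold increase in reporter signal above background.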

[6] = target: T1, C-type lectin domain family 7 member A (Homo sapiens); assay: Agonist activity at human Dectin1a expressed in HEK293 cells assessed as increase in NF-kappaB activation up to 10 uM incubated for 24 hrs by quanti-blue SEAP reporter gene assay; assay type: cell-based; conditions: dose microM <=10, time 24.0 hrs; method in brief: as §1

## CCCC[C@](C)(CO)Nc1nc(N)nc2cc(F)cnc12 [SELGANTOLIMOD]
[1]
  Activity: inactive
[2]
  Activity: inactive
[3]
  Papp B→A: 11 ×10⁻⁶ cm/s
[4]
  clearance: 30 mL/min/kg
Homo sapiens
  Ratio EC50: > 185
[5]
  MEC: 49 nM
[6]
  Activity: inactive
